Reference: ChEMBL document CHEMBL2331266, “Five-membered iminocyclitol α-glucosidase inhibitors: synthetic, biological screening and in silico studies” (Bioorg Med Chem, 2013)

Columns and labels:
Saccharomyces cerevisiae [1] = assay: Inhibition of Saccharomyces cerevisiae alpha-glucosidase using p-nitrophenyl-alpha-D-[…] as substrate at = / >10.9 mM after 20 mins by UV/Vis spectrophotometric analysis
Outline: (§1)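 Baker's yeast α-glucosidase at 0.04 U/mL in 0.1 M phosphate buffer, pH 6.7. Substrate was 2 mM p-nitrophenyl-α-D-glucopyranoside; the optimized Km was 0.258 mM. Inhibitors were dissolved in 2% DMSO in the same buffer and tested at up to 46 mM. Activity was read as the p-nitrophenol released. Five replicates per sample.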

[2] = Inhibition of Saccharomyces cerevisiae alpha-glucosidase using p-nitrophenyl-alpha-D-[…] as substrate after 20 mins by UV/Vis spectrophotometric analysis; outline: as §1
Saccharomyces cerevisiae [3] = assay: Inhibition of Saccharomyces cerevisiae alpha-glucosidase using p-nitrophenyl-alpha-D-[…] as substrate at 25 mM after 20 mins by UV/Vis spectrophotometric analysis; outline: as §1

SMILES | inhibition (Saccharomyces cerevisiae [1]) | IC50 [2] | inhibition (Saccharomyces cerevisiae [3])
O[C@H]1CN(Cc2ccccc2)C[C@@H]1O | > 50% | 38 mM | –
CC(=O)O[C@@H]1CNC[C@H]1OC(C)=O | – | – | 40%
C[C@H]1O[C@H](O[C@H]2[C@H](O)[C@@H](O)[C@@H](O[C@H]3[C@H](O)[C@@H](O)C(O)O[C@@H]3CO)O[C@@H]2CO)[C@H](O)[C@@H](O)[C@@H]1N[C@H]1C=C(CO)[C@@H](O)[C@H](O)[C@H]1O (stereo partly specified) [ACARBOSE] | – | 25 mM | –

Further compounds by falling IC50 [2], results first:

inhibition (Saccharomyces cerevisiae [1]) | IC50 [2] | inhibition (Saccharomyces cerevisiae [3]) | SMILES
> 50% | 25 mM | – | O[C@@H]1CN(Cc2ccccc2)C[C@H]1O
> 50% | 12.5 mM | 80% | CC(=O)O[C@H]1CNC[C@@H]1OC(C)=O
> 50% | 10.9 mM | – | O[C@H]1CNC[C@@H]1O
